Key:
[1] = Partition coefficient (logP); settings: octanol/water, logP
[2] = Ability to inhibit mouse alpha DNA polymerase
How it was run: (§1)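 Enzyme in 50% glycerol, 1 mM dithiothreitol, 0.5 M KCl and 50 mM Tris-HCl pH 7.5 was premixed with inhibitor in 100% Me2SO and held on ice 10 min. Cocktail (MnCl2, KCl, NaF, BSA, [3H]dGTP, poly(2'-O-methylcytidylic acid)·d(pG)12-18) was then added. Incubation was 45 min at 37 °C.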

[3] = The logarithm of the reciprocal of the concentration which produces 50% inhibition of mammalian alpha DNA polymerase.
How it was run: (§2)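 Mammalian α or β DNA polymerase in 100 µL reaction: enzyme in 50% glycerol, 1 mM DTT, 0.5 M KCl, Tris-HCl pH 7.5; Me2SO compound; cocktail with MnCl2, NaF, [3H]dGTP, poly(2'-O-methylC)·d(pG)12-18 template. Compound added first, then enzyme, then cocktail; 45 min at 37 °C. Product radioactivity, background-corrected against Me2SO controls; 50% concentration from triplicate five-dose curves, 10^-3–10^-7 M, expressed as log(1/C).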

[4] = biological target: DNA polymerase beta (Mus musculus, UniProt Q8K409); test: Ability to inhibit mouse beta DNA polymerase; how it was run: as §1
[5] = biological target: Gag-Pol polyprotein (Woolly monkey sarcoma virus, UniProt P03359); test: Ability to inhibit simian sarcoma virus reverse transcriptase
How it was run: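 Purified SSV-1 RNA-dependent DNA polymerase from 71 AP1 culture fluids, in 20% glycerol, 1 mM dithiothreitol, 1 mg/mL BSA and 50 mM Tris-HCl pH 7.5, was held 10 min on ice with inhibitor in Me2SO. Mn2+/[3H]dGTP cocktail with poly(2'-O-methylcytidylic acid)·d(pG)12-18 template was added, then 45 min at 37 °C. Background-corrected triplicate dose series; the 50% inhibition concentration was extrapolated.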

[6] = biological target: Gag-Pol polyprotein (Woolly monkey sarcoma virus) (UniProt P03359); test: Inhibition of simian sarcoma virus reverse transcriptase
How it was run: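 SSV-1 RNA-dependent DNA polymerase purified from tissue culture fluid of 71 AP1 cells. 50 µL reaction containing 20% glycerol, 1 mM DTT, BSA, Tris-HCl pH 7.5, MnCl2, KCl, NaF, [3H]dGTP and poly(2'-O-methylC)·d(pG)12-18. Compound in Me2SO is mixed with enzyme on ice for 10 min before the cocktail is added, then incubated 45 min at 37 °C. Radioactivity in product; 50% inhibitory concentration from triplicate dose–response curves spanning 10^-3 to 10^-7 M.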

[7] = biological target: DNA polymerase beta (Mus musculus) (UniProt Q8K409); test: The logarithm of the reciprocal of the concentration which produces 50% inhibition of mammalian beta DNA polymerase.; how it was run: as §2

Chain of Gag-Pol polyprotein (P03359 642-1310 limits assumed): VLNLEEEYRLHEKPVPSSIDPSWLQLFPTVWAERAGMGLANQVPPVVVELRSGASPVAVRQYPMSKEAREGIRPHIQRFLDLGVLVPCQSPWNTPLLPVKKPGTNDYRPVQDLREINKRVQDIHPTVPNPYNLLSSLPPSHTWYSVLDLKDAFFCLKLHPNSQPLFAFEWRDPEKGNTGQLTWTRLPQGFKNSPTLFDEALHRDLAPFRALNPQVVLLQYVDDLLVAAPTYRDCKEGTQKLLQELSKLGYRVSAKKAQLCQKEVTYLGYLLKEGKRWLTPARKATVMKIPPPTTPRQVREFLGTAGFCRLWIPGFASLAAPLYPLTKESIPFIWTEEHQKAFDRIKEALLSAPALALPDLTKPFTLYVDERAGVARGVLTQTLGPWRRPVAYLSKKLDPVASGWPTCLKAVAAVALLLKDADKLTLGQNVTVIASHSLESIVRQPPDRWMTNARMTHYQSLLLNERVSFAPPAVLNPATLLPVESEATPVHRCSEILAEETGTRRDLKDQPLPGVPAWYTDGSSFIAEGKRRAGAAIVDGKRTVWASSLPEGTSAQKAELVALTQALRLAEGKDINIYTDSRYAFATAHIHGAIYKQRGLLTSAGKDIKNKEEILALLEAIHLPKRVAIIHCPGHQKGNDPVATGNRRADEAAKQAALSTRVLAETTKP
Chain of Gag-Pol polyprotein (Woolly monkey sarcoma virus) (P03359 whole entry): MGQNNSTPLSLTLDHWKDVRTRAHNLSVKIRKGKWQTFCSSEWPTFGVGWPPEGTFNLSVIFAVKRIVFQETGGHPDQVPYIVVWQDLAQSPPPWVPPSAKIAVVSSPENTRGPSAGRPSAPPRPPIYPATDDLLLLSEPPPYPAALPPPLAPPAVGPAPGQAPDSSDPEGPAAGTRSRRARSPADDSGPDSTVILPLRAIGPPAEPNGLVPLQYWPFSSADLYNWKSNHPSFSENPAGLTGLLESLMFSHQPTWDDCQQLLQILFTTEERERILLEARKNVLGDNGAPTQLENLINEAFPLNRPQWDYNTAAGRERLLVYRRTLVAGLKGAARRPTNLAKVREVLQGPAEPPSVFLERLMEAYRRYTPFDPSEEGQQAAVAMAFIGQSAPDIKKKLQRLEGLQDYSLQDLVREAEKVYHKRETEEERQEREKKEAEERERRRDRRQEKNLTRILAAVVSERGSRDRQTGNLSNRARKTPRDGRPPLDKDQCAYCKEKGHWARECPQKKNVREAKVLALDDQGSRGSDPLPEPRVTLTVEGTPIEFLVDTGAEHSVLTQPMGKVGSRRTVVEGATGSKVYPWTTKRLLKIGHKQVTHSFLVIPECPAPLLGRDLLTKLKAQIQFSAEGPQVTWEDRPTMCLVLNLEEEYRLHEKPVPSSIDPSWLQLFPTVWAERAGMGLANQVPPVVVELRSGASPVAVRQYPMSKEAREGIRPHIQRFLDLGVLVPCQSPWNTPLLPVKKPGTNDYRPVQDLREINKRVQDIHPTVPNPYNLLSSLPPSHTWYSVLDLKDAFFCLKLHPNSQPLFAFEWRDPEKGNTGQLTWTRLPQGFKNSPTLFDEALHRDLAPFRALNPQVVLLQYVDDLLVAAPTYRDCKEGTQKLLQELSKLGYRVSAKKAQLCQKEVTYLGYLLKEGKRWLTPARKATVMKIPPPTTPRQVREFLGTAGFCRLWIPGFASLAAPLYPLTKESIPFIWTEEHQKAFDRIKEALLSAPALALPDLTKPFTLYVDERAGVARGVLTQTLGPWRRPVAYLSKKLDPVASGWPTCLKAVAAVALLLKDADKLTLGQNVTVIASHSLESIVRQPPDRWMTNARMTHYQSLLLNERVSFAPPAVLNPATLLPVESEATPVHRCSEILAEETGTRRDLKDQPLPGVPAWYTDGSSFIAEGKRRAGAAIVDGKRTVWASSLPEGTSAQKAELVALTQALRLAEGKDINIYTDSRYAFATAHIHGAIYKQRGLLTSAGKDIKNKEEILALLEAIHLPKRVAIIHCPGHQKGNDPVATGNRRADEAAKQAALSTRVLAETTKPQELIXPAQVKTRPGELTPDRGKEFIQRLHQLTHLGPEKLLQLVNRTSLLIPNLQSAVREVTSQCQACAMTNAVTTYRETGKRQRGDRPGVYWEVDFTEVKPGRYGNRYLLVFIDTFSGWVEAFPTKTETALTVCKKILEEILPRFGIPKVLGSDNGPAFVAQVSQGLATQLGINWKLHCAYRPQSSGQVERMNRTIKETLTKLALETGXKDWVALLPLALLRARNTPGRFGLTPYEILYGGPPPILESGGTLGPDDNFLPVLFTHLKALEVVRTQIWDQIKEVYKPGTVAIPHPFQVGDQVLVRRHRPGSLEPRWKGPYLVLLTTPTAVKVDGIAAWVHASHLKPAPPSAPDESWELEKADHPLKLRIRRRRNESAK

Compound | logP [1] | IC50 [2] [M l-1] | Log 1/C [3] | IC50 [4] [M l-1] | IC50 ([5]; read-out: IC50) [µM] | Log 1/C [6] | Log 1/C [7] | IC50 [5] [M l-1] | IC50 ([4]; read-out: IC50) [µM]
COC1/C=C/OC2(C)Oc3c(C)c(O)c4c(O)c(ccc4c3C2=O)NC(=O)/C(C)=C\C=C\C(C)C(O)C(C)C(O)C(C)C(OC(C)=O)C1C (stereo unspecified) | 0.78 | 0.00076 | 3.12 | 0.0011 | – | 3.43 | 2.96 | 0.00037 | –
COC1/C=C/OC2(C)Oc3c(C)c(O)c4c(O)c(c(C=O)cc4c3C2=O)NC(=O)/C(C)=C\C=C\C(C)C(O)C(C)C(O)C(C)C(OC(C)=O)C1C (stereo unspecified) | 0.13 | 0.000102 | 2.99 | 0.000104 | 17 | 2.99 | 2.99 | – | –
CCCCCCCCO/N=C/c1cc2c3c4c(C)c(O)c2c(O)c1NC(=O)/C(C)=C\C=C\C(C)C(O)C(C)C(O)C(C)C(OC(C)=O)C(C)C(OC)/C=C/OC(C)(O4)C3=O (stereo unspecified) | 5.2 | 0.000015 | 4.94 | – | 1 | 6 | 4.89 | – | 13
COC1/C=C/OC2(C)Oc3c(C)c(O)c4c(O)c(c(/C=N/N5CCCCCCCCCC5)cc4c3C2=O)NC(=O)/C(C)=C\C=C\C(C)C(O)C(C)C(O)C(C)C(OC(C)=O)C1C (stereo unspecified) | 4.05 | 0.000031 | 4.51 | – | 6.6 | 5.18 | 4.65 | – | 22
COC1/C=C/OC2(C)Oc3c(C)c(O)c4c(O)c(c(/C=N/NC5CCCCCCCCCCCCCC5)cc4c3C2=O)NC(=O)/C(C)=C\C=C\C(C)C(O)C(C)C(O)C(C)C(OC(C)=O)C1C (stereo unspecified) | 6.78 | 0.0000115 | 4.94 | – | 0.85 | 6.07 | 4.82 | – | 15

Further lines, results first:

logP [1] | IC50 [2] [M l-1] | Log 1/C [3] | IC50 [4] [M l-1] | IC50 ([5]; read-out: IC50) [µM] | Log 1/C [6] | Log 1/C [7] | IC50 [5] [M l-1] | IC50 ([4]; read-out: IC50) [µM] | Compound
3.34 | 0.00014 | 3.85 | 0.00012 | 10 | 5 | 3.92 | – | – | COc1cccc(CN2CCN(/N=C/c3cc4c5c6c(C)c(O)c4c(O)c3NC(=O)/C(C)=C\C=C\C(C)C(O)C(C)C(O)C(C)C(OC(C)=O)C(C)C(OC)/C=C/OC(C)(O6)C5=O)CC2)c1 (stereo unspecified)
4.83 | 0.000034 | 4.46 | – | 5.6 | 5.25 | 5.18 | – | 6.6 | COC1/C=C/OC2(C)Oc3c(C)c(O)c4c(O)c(c(/C=N/OCCCc5ccccc5)cc4c3C2=O)NC(=O)/C(C)=C\C=C\C(C)C(O)C(C)C(O)C(C)C(OC(C)=O)C1C (stereo unspecified)
4.28 | 0.000038 | 4.42 | – | 12.5 | 4.9 | 4.68 | – | 21 | COC1/C=C/OC2(C)Oc3c(C)c(O)c4c(O)c(c(/C=N/N5C(C)CN(Cc6ccccc6)CC5C)cc4c3C2=O)NC(=O)/C(C)=C\C=C\C(C)C(O)C(C)C(O)C(C)C(OC(C)=O)C1C (stereo unspecified)
